Measured values from different studies.
Compare with care: the assays were run in different laboratories.
Target: Serine/threonine-protein kinase Sgk3 (SGK3, Homo sapiens, UniProt Q96BR1)
Sequence (Q96BR1 1-496, as in one of the studies): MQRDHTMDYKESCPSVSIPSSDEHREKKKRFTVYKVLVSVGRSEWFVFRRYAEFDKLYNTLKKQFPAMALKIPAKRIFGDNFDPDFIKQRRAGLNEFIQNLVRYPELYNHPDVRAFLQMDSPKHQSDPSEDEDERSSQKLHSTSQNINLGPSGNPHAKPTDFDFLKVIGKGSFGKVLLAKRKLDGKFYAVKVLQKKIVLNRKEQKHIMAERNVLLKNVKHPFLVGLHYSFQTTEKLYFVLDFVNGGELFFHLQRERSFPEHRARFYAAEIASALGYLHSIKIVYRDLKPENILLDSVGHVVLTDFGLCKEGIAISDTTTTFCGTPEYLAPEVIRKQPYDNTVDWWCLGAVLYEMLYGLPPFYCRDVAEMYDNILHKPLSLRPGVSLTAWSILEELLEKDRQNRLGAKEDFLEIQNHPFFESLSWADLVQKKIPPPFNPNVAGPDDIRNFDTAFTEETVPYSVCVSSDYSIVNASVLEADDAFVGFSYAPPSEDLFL

CCC(=N\O)/C(C)=C/c1ccc(F)cc1
remaining binding (cell-free assay; competition with immobilised ligand; 1 µM): 81%

O=C(Nc1c[nH]nc1C(=O)NC1CCNCC1)c1cc(F)cc(F)c1
remaining binding (binding; competition with immobilised ligand; 1 µM): 100%

CCN1CCN(Cc2ccc(C(=O)Nc3ccc(C)c(Oc4ccc5c(c4)CC(=O)N5)c3)cc2C(F)(F)F)CC1
remaining binding (binding; competition with immobilised ligand; 1 µM): 100%

COc1cccc(CNC(=O)c2nc3scc(COCc4ccc(C(=O)O)cc4)c3c(=O)[nH]2)c1
remaining binding (cell-free assay; competition with immobilised ligand; 1 µM): 69.2%

O=C(c1ccc(Nc2ncc(Cl)c(-c3ccc(Cl)s3)n2)cc1)N1CCC(N2CCCC2)CC1
remaining binding (binding; competition with immobilised ligand; 1 µM): 4.7%

O=C(Nc1cnc(Oc2ccc(F)cc2)nc1)N1CCc2ncccc2[C@@H]1c1ccc(F)cc1
remaining binding (cell-free assay; competition with immobilised ligand; 1 µM): 100%

Cc1cnn2ncc(-c3ccnc(N(C)C)n3)c2c1
remaining binding (binding; 1 µM): 100%

COc1cnc(Nc2cccc(S(N)(=O)=O)c2)nc1N1CCN(c2ccccc2)CC1
remaining binding (binding; competition with immobilised ligand; 1 µM): 72%

CN(C)c1nccc(-c2cnn3ncccc23)n1
remaining binding (binding; 1 µM): 100%

CNC(=O)[C@@H]1CC[C@@H](n2c(-c3ccc4cnccc4c3)nc3ccc(C(=O)NCc4cccc(C(N)=O)c4)cc32)C1
remaining binding (binding; competition with immobilised ligand; 1 µM): 82%

Cc1c(NC(=O)c2cc(C(N)=O)nc3cc(F)ccc23)c(C(F)(F)F)nn1Cc1ccc(C(C)(C)C)cc1
remaining binding (cell-free assay; competition with immobilised ligand; 1 µM): 94%

c1cnn2ncc(-c3ccnc(N4CCC45COC5)n3)c2c1
remaining binding (binding; 1 µM): 71%

C[C@@H](c1ccc(-n2cnc3c(N)ncnc32)cc1)N1CCc2nn(C)c(Cc3ccccc3)c2C1=O
remaining binding (binding; competition with immobilised ligand; 0.1 µM): 93%

O=C(c1ccc(Nc2nccc(-c3cc4ccccc4s3)n2)cc1)N1CCC(N2CCCC2)CC1
remaining binding (binding; competition with immobilised ligand; 1 µM): 19%

C=CC(=O)N1CCC(C(=O)NCC(=O)N2CCN(c3nc(-c4cnc(N)nc4C(F)F)nc(N4CCOCC4)n3)CC2)CC1
remaining binding (binding; competition with immobilised ligand; 1 µM): 100%

C[C@@H]1CCN(c2nccc(-c3cnn4ncccc34)n2)C1
remaining binding (binding; 1 µM): 87%

COCCOc1nc(-c2ccc(Cl)nc2)nc2c1CN(C(=O)c1ncn3ccccc13)CC2
remaining binding (cell-free assay; competition with immobilised ligand; 0.1 µM): 100%

N[C@@H]1CCN(c2nccc(-c3cnn4ncccc34)n2)C1
remaining binding (binding; 1 µM): 100%

CS(=O)(=O)c1cc(C2(NC(=O)c3cncc4c3cnn4-c3ccc(F)cc3)CC2)ccn1
remaining binding (cell-free assay; competition with immobilised ligand; 1 µM): 100%

CN(c1nccc(-c2cnn3ncccc23)n1)C1CC1
remaining binding (binding; 1 µM): 99%

O=C(c1ccc(Nc2ncc(Cl)c(-c3cc4ccccc4s3)n2)cc1)N1CCC(N2CCCC2)CC1
remaining binding (binding; competition with immobilised ligand; 1 µM): 5.6%
